HSP90 refold inh: inhibitors of HSP90 luciferase refolding in rabbit reticulocyte lysate; luciferase refolding luminescence, 3 h; inhibition, % at 5.6 µM; 0.91% of 290,000 active; AID 1789;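 active means inhibition above the screen-wide mean plus 3 SD, computed separately per campaign, cut at about 16% in these data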;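 further: 0% = DMSO wells and 100% = 60 µM geldanamycin wells; inhibitors lower the luminescence because luciferase stays unfolded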
STAT3 inh: reduces IL-6 driven STAT3 reporter signal; inhibition, % at 5.5 µM; AID 862; U3A cells, IL-6 STAT3-luciferase reporter, luminescence; host cell line lacks STAT1; 0.89% of 190,000 active;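 active means inhibition above the mean inhibition across all screened compounds plus 3 SD, cut at about 44% in these data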;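 further: 0% = DMSO only wells and 100% = 100 µM nifuroxazide control wells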
STAT3 act-1: activators of IL-6 induced STAT3 signaling; U3A cells, IL-6 STAT3-luciferase reporter, luminescence; 100% = signal with IL-6 EC80 alone; activation (% of control), % at 5.6 µM; 0.91% of 190,000 active; AID 871;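 active means activation above the screen-wide mean of compound activation plus 3 SD, cut at about 130% in these data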;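 further: 0% = background luminescence of wells with medium and substrate only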
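Material: human U3A cells carrying STAT3-luciferase construct. Measured by: reporter luminescence signal. Timing: compound 1 h, then IL-6 6 h at 37 °C.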
STAT1 inh: reduces IFN-gamma driven STAT1 reporter signal | NIH 3T3 STAT1-luciferase reporter, luminescence | inhibition, % at 5.5 µM | 0.35% of 200,000 active | AID 920;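 active means inhibition above a set limit, the mean inhibition across all tested compounds plus 3 SD, cut at about 34% in these data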;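 further: 0% = IFN-gamma with DMSO and 100% = IFN-gamma with 300 µM nifuroxazide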
STAT3 act-2: STAT3 activation, confirmation assay. shares compounds with STAT3 act-1. U3A STAT3-luciferase reporter, IL-6 potentiation, luminescence; U3A cells lack STAT1; 100 means same as IL-6 alone. potentiation (% of control), % at 5.7 µM. 64% of 1,200 active. AID 1267;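 active means percent activation of the STAT3 luciferase reporter above a set limit taken from the earlier primary screen, cut at about 130% in these data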;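 further: 0% = background signal of medium plus substrate and 100% = median of IL-6 with DMSO wells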
NFkB act STAT3ct: NF-kappaB activation in STAT3 activator counter-screen; activation (% of control), % at 5.7 µM; AID 1309; human cells, NF-kappaB reporter activation; shares compounds with STAT3 act-1; 11% of 1,200 active; in the data active means activation above about 120%;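 further: reporter induced by TNF-alpha stimulation; 100% = median of stimulated DMSO wells and 0% = no signal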
STAT1 act: counter-screen for STAT3 activators: STAT1 activation; shares compounds with STAT3 act-1; AID 1318; NIH 3T3 STAT1-luciferase reporter, IFN-gamma, luminescence; 13% of 1,200 active; activation (% of control), % at 5.7 µM;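 active means activation above the solvent-only control well mean plus 3 SD, set per screening run, cut at about 120% in these data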;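 further: 100% = IFN-gamma with DMSO median signal so 100% means no change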
* marks the source's active call; other numbers are inactive results; . = no result given. The list is not random: actives were taken first. Their share in the collection is about 2%.

SMILES	HSP90 refold inh	STAT3 inh	STAT3 act-1	STAT1 inh	STAT3 act-2	NFkB act STAT3ct	STAT1 act
CCNC(=S)N/N=C/c1ccc(C(=O)O)cc1	-1	-6	107	-16	.	.	.
O=S(=O)(Nc1nc2ccccc2s1)c1ccc(Cl)s1	-2	-45	138*	3	121	105	102
CCC(c1nnc(SCc2nc3ccccc3s2)n1Cc1ccccc1)N(C)C (configuration not stated)	-1	-55	152*	-18	141*	117	117
CCCCN(CCCC)S(=O)(=O)c1ccc(NC(=O)c2cccs2)cc1	0	-58	145*	1	93	94	94
O=C(COC(=O)Cc1c[nH]c2ccccc12)Nc1cccc2ccccc12	-7	-16	112	16	.	.	.
Cc1ccc(S(=O)(=O)Oc2ccc(/C=N/N=C3/NC(=O)C(CC(=O)O)S3)cc2)cc1[N+](=O)[O-] (configuration not stated)	-1	.	.	.	.	.	.
Brc1ccc(CN2CCN(Cc3c[nH]c4ccccc34)CC2)cc1	-2	.	.	.	.	.	.
CC1COc2ccccc2N1C(=O)c1ccc(Cl)nc1 (configuration not stated)	-1	-38	145*	2	136*	104	101
O=C(N/N=C/c1c[nH]c2ccccc12)c1[nH]c2ccc(Br)cc2c1-c1ccccc1	1	-64	150*	-9	115	157*	107
CCOC(=O)c1cnc2c(C(F)(F)F)cccc2c1NCCCN1CCOCC1	3	.	.	.	.	.	.
CN(C)c1cc(O)c(C(=S)Nc2ccccc2)c(N(C)C)c1	0	-48	146*	-8	136*	110	113
CCN(CC)C(=O)N1CCc2ccccc21	-3	-40	146*	4	151*	105	101
COc1ccc(Cl)cc1NC(=O)Nc1ccc(Br)cn1	2	-72	160*	7	144*	101	90
Nc1n[nH]c2ccccc12	3	-44	136*	1	141*	101	97
COc1cc(SC#N)ccc1N=Cc1c(C)[nH]n(-c2ccc(Cl)cc2)c1=O	9	-52	144*	-5	125	105	102
COc1ccc(CCNC(=O)c2ccc3c(c2)OCCO3)cc1	3	0	103	-28	.	.	.
Cc1cccc(C(=O)Nc2ccc(C(=O)Nc3ccc(O)cc3)cc2)c1	-3	.	.	.	.	.	.
Cc1ccc(/C=N/NC(=O)c2n[nH]c3c2CCCC3)cc1	-1	.	.	.	.	.	.
O=C(N/N=C/c1c[nH]c2ccccc12)c1cc(Br)ccc1O	-5	.	.	.	.	.	.
Fc1ccc(N/N=C/c2ccncc2)c(F)c1	-3	12	92	-32	.	.	.
Cc1nc(/N=C(\N)Nc2ccccc2)nc2ccccc12	-4	-67	165*	-6	157*	106	108
CCn1c(=O)c(C(=O)Nc2ccsc2C(=O)OC)c(O)c2ccccc21	-2	-52	138*	1	151*	94	102
CCOCCCNC(=O)c1ccc2c(c1)OCO2	-1	-5	106	-2	.	.	.
CCNC(=O)C1CCCN1C(=O)C(CCCN=C(N)N)NC(=O)C(CC(C)C)NC(=O)C(Cc1cn(Cc2ccccc2)cn1)NC(=O)C(Cc1ccc(O)cc1)NC(=O)C(CO)NC(=O)C(Cc1c[nH]c2ccccc12)NC(=O)C(Cc1cnc[nH]1)NC(=O)C1CCC(=O)N1 (configuration not stated)	-2	.	.	.	.	.	.
O=C(COc1ccccc1Cl)Nc1ccc2oc(=O)ccc2c1	-2	.	.	.	.	.	.
SMILES	HSP90 refold inh	STAT3 inh	STAT3 act-1	STAT1 inh	STAT3 act-2	NFkB act STAT3ct	STAT1 act
COCCn1c(SCc2nc3ccccc3s2)nc2ccccc21	-5	-47	147*	-30	146*	122*	140*
COc1ccccc1-c1cc(C(=O)N2CCN(S(=O)(=O)c3ccc(C)cc3)CC2)[nH]n1	-2	.	.	.	.	.	.
Cc1c(/C=C(\C#N)C(=O)NCc2ccccc2)cc(C#N)n1C	0	.	.	.	.	.	.
Cc1ccc(CNC(=O)c2cc3c(-c4ccc(Cl)cc4)nn(C)c3s2)o1	2	-55	155*	26	152*	110	106
Cc1c(Cl)cccc1-c1ccc(/C=N/n2cnnc2)o1	1	12	90	-7	.	.	.
COc1ccccc1Cc1nc(-c2ccc(Br)o2)no1	0	-64	156*	-7	136*	114	126*
O=C(Nc1ccc(C(=O)N2CCCC2)cc1)c1ccccc1F	1	3	101	-12	.	.	.
N#C/C(=C/c1ccccc1[N+](=O)[O-])c1nc(C2CC2)cs1	1	-57	147*	3	158*	108	119
CCOC(=O)N1CCN(C(=O)c2ccc3nc(N4CCC(C)CC4)sc3c2)CC1	14	10	93	-10	.	.	.
Cc1ccc(NC(=S)NC(=O)C2CCCC2)cc1C	-4	.	.	.	.	.	.
COc1cc(O)ccc1C(=O)CCc1ccc(O)cc1	-3	.	.	.	.	.	.
O=C(c1ccc2ccccc2n1)N1CCN(c2ccccc2O)CC1	0	-61	157*	0	158*	103	102
COc1ccccc1CNC(=O)CN1CCN(c2ccc(C(C)=O)cc2)CC1	-1	.	.	.	.	.	.
COC(=O)C1CCN(C(=O)COC(=O)Cc2c[nH]c3ccccc23)CC1	-2	-40	140*	6	131	100	94
Cc1ccc2oc(-c3cccc(NC(=S)NC(=O)/C=C/c4ccco4)c3)nc2c1	8	-37	138*	-11	130	109	123*
O=[N+]([O-])c1cccc(-c2cc3cccc[n+]3cc2-c2cccc([N+](=O)[O-])c2)c1	4	-3	107	-5	.	.	.
CCOc1ccccc1NS(=O)(=O)c1c(C)[nH]c(C)c1C(=O)N1CCCCC1	-1	.	.	.	.	.	.
Cn1nc(-c2ccc(Cl)cc2)c2cc(C(=O)N3CCN(c4ccccc4)CC3)sc21	3	-42	138*	8	143*	105	102
CCOc1ccc(C2CC(=O)N(Nc3ccc([N+](=O)[O-])cc3[N+](=O)[O-])C2=O)cc1 (configuration not stated)	4	.	.	.	.	.	.
Cc1ccc(NS(=O)(=O)N2CCOCC2)cc1	-3	.	.	.	.	.	.
O=C1C2=C(Nc3ccccc3SC2c2ccco2)c2ccccc21 (configuration not stated)	16	-36	137*	-6	125	102	105
Cn1c(SCC(=O)Nc2ccc(Br)cn2)nnc1C1CC1	-4	.	.	.	.	.	.
O=C(Cc1coc2ccc3ccccc3c12)Nc1nnc(C2CC2)s1	1	-48	153*	16	148*	81	94
CCOc1ccc(CC(=O)C2=C(N3CCOCC3)CC(C)(C)CC2=O)cc1OCC	-2	15	95	3	.	.	.
COc1ccc(O)c(-c2cc(-c3cccs3)[nH]n2)c1	1	-45	144*	-16	128	113	105

Screening results as filed in PubChem.
